Values joined by “and” are separate entries in the source; they are usually repeats but may differ in a detail not shown here. Identical values can stand only once.
How the values were obtained:
[1] = system: Mus musculus; experiment: Protection against chloroform induced arrhythmias in mice after subcutaneous administration at 100 mg/kg dose.; format: functional
How it was run: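 Groups of 10 unanesthetized mice got sc injection of drug in 0.9% saline. After 20 min observation they were placed one by one in chloroform-vapor-saturated air. When breathing stopped, the thorax was opened and the heart inspected by eye; coordinated ventricular contractions counted as protected.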

[2] = system: Canis familiaris; experiment: % ectopic beats was measured in unanesthetized dog at 0.056 dose
[3] = system: Canis familiaris; experiment: Ventricular rate was measured in anesthetized dog at 0.038 dose; format: functional, Canis lupus familiaris, Heart; settings: in the assay text read “unanesthetized dog” for “anesthetized dog”
How it was run: (§1)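 Adult female dogs (6.7–14.5 kg) had two-stage ligation of the left anterior descending coronary artery the day before testing. After control ventricular rate, % ectopic beats and mean arterial pressure were recorded, the drug (HCl salt, isotonic solution) was infused iv without anesthesia at 0.1, 0.5 or 1.0 (mg/kg)/min, mostly 0.5. Infusion continued until the arrhythmia was abolished or cardiovascular/CNS toxicity appeared. Cumulative dose is given in mmol/kg; toxicity included convulsion and P-R prolongation ≥25%.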

[4] = species on record: Canis familiaris; experiment: Nature of toxicity was expressed; convulsion; format: organism-based, Canis lupus familiaris; settings: dog, in vivo; how it was run: as §1
[5] = species on record: Canis familiaris; experiment: MABP value was measured in […] at 0.084 dose; format: functional, Canis lupus familiaris; how it was run: as §1
[6] = system: Canis familiaris; experiment: Ventricular rate was measured in anesthetized dog at 0.042d dose; format: functional, Canis lupus familiaris, Heart; settings: in the assay text read “unanesthetized dog” for “anesthetized dog”; how it was run: as §1
[7] = system: Canis familiaris; experiment: Blood level was measured in anesthetized dog at 0.084 dose; format: functional, Canis lupus familiaris
[8] = system: Canis familiaris; experiment: % ectopic beats was measured in anesthetized dog at 0.038 dose; format: functional, Canis lupus familiaris, Heart; settings: in the assay text read “unanesthetized” for “anesthetized”
How it was run: (§2)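 Adult female dogs (6.7–14.5 kg) had the left anterior descending coronary artery ligated in two stages the day before testing. Dogs were unanesthetized. Ectopic beats (% of ventricular rate) and mean arterial pressure were read at maximal antiarrhythmic effect against the cumulative dose.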

[9] = system: Canis familiaris; experiment: Ventricular rate was measured in anesthetized dog at 0.084 dose; format: functional, Canis lupus familiaris, Heart; settings: in the assay text read “unanesthetized” for “anesthetized”
How it was run: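 Adult female dogs (6.7–14.5 kg) had ventricular arrhythmias from two-stage ligation of the left anterior descending coronary artery the day before. Ventricular rate (bpm) was read at maximal antiarrhythmic effect against cumulative dose.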

[10] = system: Canis familiaris; experiment: MABP value was measured in anesthetized dog at 0.056 dose; format: functional, Canis lupus familiaris; settings: in the assay text read “unanesthetized dog” for “anesthetized dog”; how it was run: as §1
[11] = system: Canis familiaris; experiment: % ectopic beats was measured in unanesthetized dog at 0.084 dose
[12] = species on record: Mus musculus; experiment: Percentage toxicity measured as loss of righting reflex.; format: organism-based; settings: in vivo
How it was run: (§3)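 Mice (groups of 10) were dosed sc with drug in 0.9% saline and watched for 20 min for overt toxicity (ataxia, convulsions, loss of righting reflex, death) before chloroform exposure.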

[13] = system: Canis familiaris; experiment: MABP value was measured in anesthetized dog at 0.038 dose; format: functional, Canis lupus familiaris; settings: in the assay text read “unanesthetized dog” for “anesthetized dog”; how it was run: as §2
[14] = species on record: Mus musculus; experiment: Percentage toxicity measured as ataxia.; format: organism-based; settings: in vivo; how it was run: as §3
[15] = system: Canis familiaris; experiment: Ventricular rate was measured in anesthetized dog at 0.056 dose; format: functional, Canis lupus familiaris, Heart; settings: in the assay text read “unanesthetized dog” for “anesthetized dog”; how it was run: as §1
[16] = system: Canis familiaris; experiment: Ventricular rate was measured in anesthetized dog at 0.042 dose; format: functional, Canis lupus familiaris, Heart; settings: in the assay text read “unanesthetized dog” for “anesthetized dog”; how it was run: as §1
[17] = system: Canis familiaris; experiment: MABP value was measured in anesthetized dog at 0.042 dose; format: functional, Canis lupus familiaris
[18] = species on record: Canis familiaris; experiment: (§4) The dose at which toxicity was measured; format: organism-based, Canis lupus familiaris; settings: dog, in vivo; how it was run: as §1
[19] = Percentage toxicity measured as death of mice.; format: organism-based; design: concentration or dose not given beside the values; settings: mouse, in vivo; read-out: Death
[20] = species on record: Mus musculus; experiment: Percentage toxicity measured as convulsions.; format: organism-based; settings: in vivo; how it was run: as §3
[21] = species on record: Canis familiaris; experiment: as §4; format: organism-based, Canis lupus familiaris; design: unit: mmol/kg; settings: dog, in vivo; how it was run: as §1
[22] = system: Canis familiaris; experiment: Blood level was measured in anesthetized dog at 0.042 dose; format: functional, Canis lupus familiaris

Which Protection [1] does the source give for `CC(C)Oc1ccc2c(c1)C1(CCC2)CC(=O)N(CCCN(C)C)C1=O` (configuration not stated) here?
Its Protection is 50%.

What about the Ectopic beats [2] of the same compound?
Its Ectopic beats is 5%.

What about the Ventricular rate [3] of the same compound?
Its Ventricular rate is 120 beats min-1.

What about the Nature [4] of the same compound?
The Nature was “convulsion”.

What about the MABP [5] of the same compound?
Its MABP is 125 mmHg.

What about the Ventricular rate [6] of the same compound?
Its Ventricular rate is 150 beats min-1.

And the Blood level [7]?
The Blood level was 0.021 uM ml-1.

What about the Etopic beats [8] of the same compound?
Its Etopic beats is 2%.

And the Ventricular rate [9]?
The Ventricular rate was 138 beats min-1.

What about the MABP [10] of the same compound?
Its MABP is 110 mmHg.

And the Ectopic beats [11]?
Its Ectopic beats is 15%.

And the “Loss of righting reflex” value [12]?
Its value is 10%.

And the MABP [13]?
Its MABP is 75 mmHg.

What about the Ataxia [14] of the same compound?
The Ataxia was 100%.

And the Ventricular rate [15]?
Its Ventricular rate is 171 beats min-1.

And the Ventricular rate [16]?
Its Ventricular rate is 165 beats min-1.

And the MABP [17]?
Its MABP is 90 mmHg and 100 mmHg.

And the Cumulative dose [18]?
The Cumulative dose was 0.066.

And the mortality [19]?
Its mortality is 0%.

And the Convulsion [20]?
Its Convulsion is 0%.

And the Cumulative dose [21]?
The Cumulative dose was 0.077 and 0.133.

What about the Blood level [22] of the same compound?
Its Blood level is 0.013 uM ml-1.
